Data reported in publication PMC3500602 (Free radical research, 2011).

Columns and labels:
[1] = tested on: SOD-deficient E. coli; conditions: cited from earlier work; for efficacy in protecting SOD-deficient E. coli: ortho vs meta
[2] = cited from earlier work; for SOD activity log kcat (O2^·−): cyt c assay, 0.05 M phosphate buffer, pH 7.8, 25 ± 1°C
[3] = tested on: human epithelial colorectal adenocarcinoma Caco-2; experiment: WST-1-based cytotoxicity assay, Caco-2; assay type: cell-based; conditions: read-out: IC50 values for MnPs in the absence of ascorbate; Caco-2, 96 h, WST-1, no ascorbate
[4] = tested on: four tumour cell lines (Caco-2, HCT116, 4T1 and Hela); experiment: WST-1-based cytotoxicity assay, statements across the four tumour cell lines; conditions: for cytotoxicity relative to MnTnHex-2-PyP^5+ in the presence of ascorbate: slopes of curves in Figure 5; for effect of low levels on the cell: Figures 5 and 6; for toxicity of MnP in its own right: absence of ascorbate, 30 µM MnP, HCT116, 4T1, Hela
[5] = Metal-centered reduction potential E1/2 for Mn^IIIP/Mn^IIP redox couple; assay type: physicochemical
[6] = cited from earlier work
[7] = plastic-backed silica-gel TLC plates, 1:1:8 = KNO3(sat):H2O:CH3CN; cited from earlier work
[8] = tested on: 4T1 mouse breast carcinoma cells; experiment: Clonogenic assay, 4T1; assay type: cell-based; conditions: 4T1, ascorbate 1 mM or MnTnHex-2-PyP^5+ 15 and 30 µM alone, 24 h
[9] = MnTnHex-2-PyP^5+ levels in tumour and muscle by LCMS/MS; assay type: in vivo, Balb/c mice
Procedure, shortened: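 Female Balb/c mice (6–8 weeks, ~22 g) bearing subcutaneous flank 4T1 tumours (10^6 cells), treated from ~200 mm3 for 15 days with porphyrin 1 mg/kg twice daily sc, with or without sodium ascorbate 2 g/kg twice daily ip given 1 h later. Tumour and opposite-leg muscle homogenised, deproteinised with 1% acetic acid in methanol, dried, reconstituted; porphyrin by LC-MS/MS, µM in homogenate.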

[10] = tested on: 4T1 tumour cells; experiment: LCMS/MS analysis of MnTnHex-2-PyP^5+ levels in 4T1 cells; assay type: in vitro ADME, mouse
Procedure, shortened: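 4T1 cells at 1,440,000 per plate in 10 mL DMEM (high glucose, 10% FBS), attached 24 h (~80% confluence), then given 0.5 or 1 mM ascorbate, 5, 15 or 30 µM porphyrin, or combinations, for 24 h. PBS-rinsed, RIPA-lysed on ice, sonicated, spun; lysate porphyrin by LC-MS/MS normalised to Bradford protein. Intracellular concentration calculated assuming 2.19 µL cell volume/mg protein.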

[11] = tested on: HCT116 human colorectal carcinoma cells; experiment: Clonogenic assay, HCT116; assay type: cell-based; conditions: HCT116, ascorbate 0.5 mM or MnTnHex-2-PyP^5+ 15 and 30 µM alone, 24 h
[12] = tested on: Caco-2 cells; experiment: Identification of species involved in cytotoxicity; assay type: cell-based, human
Procedure, shortened: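 Caco-2 cells at 10,000/well in alpha-MEM with 10% FBS; after 24 h at 37°C, 5% CO2, exposed to 30 µM Mn porphyrin, 3.3 mM ascorbate or both, with or without 1,500 units/mL catalase or 5 mM mannitol, for 96 h. Cells PBS-washed, WST-1 added for 2 h at 37°C, A450/595 read, % viability versus no-drug cells after cell-free blank subtraction.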

[13] = n-octanol-water partition coefficient, log Pow; assay type: physicochemical
[14] = Rate constant for the oxidation of Mn^IIP with oxygen; conditions: estimated from Mn^IITM-4-PyP^4+ value and structure-activity relationship

CC[n+]1ccccc1-c1c2nc(c(-c3cccc[n+]3CC)c3ccc([n-]3)c(-c3cccc[n+]3CC)c3nc(c(-c4cccc[n+]4CC)c4ccc1[n-]4)C=C3)C=C2.[Mn+3] [MnTE-2-PyP^5+, Mn(III) meso-tetrakis(N-ethylpyridinium-2-yl)porphyrin]
efficacy in protecting SOD-deficient E. coli [1]: equally efficacious | fold more potent SOD mimic than meta MnTE-3-PyP^5+ [2]: 10 fold | SOD activity log kcat (O2^·−) [2]: 7.76 | IC50 [3]: 470 µM | cytotoxicity relative to MnTnHex-2-PyP^5+ in the presence of ascorbate ([4]; 4T1, Hela): more cytotoxic | cytotoxicity relative to MnTnHex-2-PyP^5+ in the presence of ascorbate ([4]; HCT116, Caco-2): equally | effect of low levels on the cell [4]: beneficial | E1/2 difference relative to MnTnHex-2-PyP^5+ (less positive / more negative) [5]: ~ 100 mV

CC[n+]1cccc(-c2c3nc(c(-c4ccc[n+](CC)c4)c4ccc([n-]4)c(-c4ccc[n+](CC)c4)c4nc(c(-c5ccc[n+](CC)c5)c5ccc2[n-]5)C=C4)C=C3)c1.[Mn+3] [MnTE-3-PyP^5+, Mn(III) meso-tetrakis(N-ethylpyridinium-3-yl)porphyrin, reference compound]
fold more accumulation within E. coli cell than MnTE-2-PyP^5+ [1]: 10 fold | efficacy in protecting SOD-deficient E. coli [1]: equally efficacious | fold more lipophilic than ortho MnTE-2-PyP^5+ [6]: 10 fold

C[n+]1ccc(-c2c3nc(c(-c4cc[n+](C)cc4)c4ccc([n-]4)c(-c4cc[n+](C)cc4)c4nc(c(-c5cc[n+](C)cc5)c5ccc2[n-]5)C=C4)C=C3)cc1.[Mn+3] [MnTM-4-PyP^5+, Mn(III) meso-tetrakis(N-methylpyridinium-4-yl)porphyrin, reference compound]
Lipophilicity Rf [7]: 0.064 | SOD activity log kcat (O2^·−) [2]: 6.58

CCCCCC[n+]1ccccc1-c1c2nc(c(-c3cccc[n+]3CCCCCC)c3ccc([n-]3)c(-c3cccc[n+]3CCCCCC)c3nc(c(-c4cccc[n+]4CCCCCC)c4ccc1[n-]4)C=C3)C=C2.[Mn+3] [MnTnHex-2-PyP^5+, Mn(III) meso-tetrakis(N-n-hexylpyridinium-2-yl)porphyrin]
ability to produce colonies, single agent [8]: did not affect | SOD activity log kcat (O2^·−) [2]: 7.48 | IC50 [3]: 170 µM | enhancement of MnP accumulation by ascorbate in muscle ([9]; MnP/ascorbate vs MnP treated mice, muscle): 54% | enhancement of MnP accumulation by ascorbate in tumour ([9]; MnP/ascorbate vs MnP treated mice, tumour): 33% | accumulation in tumour relative to muscle from the opposite leg ([9]; MnTnHex-2-PyP^5+ 1 mg/kg twice daily sc, tissue homogenates): higher accumulation in tumour | toxicity of MnP in its own right [4]: exerted toxicity | MnP concentration in the cells relative to the medium ([10]; 30 µM MnP in medium): ~ 4 times | more MnP found within cells with MnP/ascorbate compared to MnP alone ([10]; 4T1 cells, depending on concentrations of ascorbate and porphyrin): ≤ 29% | ability to produce colonies, single agent [11]: did not affect

CCCCCC[n+]1cccc(-c2c3nc(c(-c4ccc[n+](CCCCCC)c4)c4ccc([n-]4)c(-c4ccc[n+](CCCCCC)c4)c4nc(c(-c5ccc[n+](CCCCCC)c5)c5ccc2[n-]5)C=C4)C=C3)c1.[Mn+3] [MnTnHex-3-PyP^5+, Mn(III) meso-tetrakis(N-n-hexylpyridinium-3-yl)porphyrin]
toxicity of MnP by itself to Caco-2 cells ([12]; Caco-2, 30 µM MnP, no ascorbate, Figure 9): less toxic | effect of mannitol on cytotoxicity ([12]; Caco-2, 5 mM mannitol, 4 days): blocked significantly | accumulation within E. coli cell relative to MnTnHex-2-PyP^5+ ([1]; absence of exogenous reductant): several-fold more | SOD activity log kcat (O2^·−) [2]: 6.64 | fold more lipophilic than MnTnHex-2-PyP^5+ [13]: ~ 10 fold | IC50 [3]: 140 µM | toxicity of MnP in its own right [4]: not significantly toxic | effect of low levels on the cell [4]: beneficial | E1/2 difference relative to MnTE-2-PyP^5+ (more negative) [5]: ~150 mV | E1/2 difference relative to MnTnHex-2-PyP^5+ (less positive / more negative) [5]: ~ 250 mV

CC[n+]1ccccc1-c1c2nc(c(-c3cccc[n+]3CC)c3ccc([n-]3)c(-c3cccc[n+]3CC)c3nc(c(-c4cccc[n+]4CC)c4ccc1[n-]4)C=C3)C=C2.[Mn+2] [Mn^IITE-2-PyP^4+]
rate constant for the reaction with O2 [14]: 80000 M⁻¹ s⁻¹
